Experimental data from ChEMBL document CHEMBL1131436, “Repaglinide and related hypoglycemic benzoic acid derivatives” (1998).

Legend:
Rattus norvegicus [1] = assay: Maximum % decrease of blood glucose (deltaBG) was observed within 4 hour after administration orally at 0.5 mg/kg dose to fasted adult female rats versus a control group; type: functional; conditions: route oral
Method in brief: (§1)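 Female Wistar rats (Chbb THOM, SPF, 200-220 g), fasted 24 h, dosed orally by gavage as suspension in 1.5% Tylose methylcellulose (10 mL/kg). Whole blood from retrobulbar plexus under light halothane, deproteinized with 0.33 M HClO4; glucose by hexokinase/G6PDH, hourly up to 4 h. % decrease vs control group (N = 7), Student's t-test, P ≤ 0.05.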

Rattus norvegicus [2] = assay: Half-maximal effective dose was measured on rat blood glucose after administrating at 4 hr; type: functional; conditions: Rattus norvegicus, Blood, 4 h; read-out: ED50
Method in brief: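 Adult fasted female Wistar rats (Chbb THOM, SPF, 200-220 g), food withdrawn 24 h; oral gavage of suspension in 1.5% Tylose (methylcellulose), 10 mL/kg. Retrobulbar blood under light halothane; glucose by hexokinase/G6PDH after HClO4 deproteinization, hourly to 4 h. ED50 from fit of glucose vs dose, y = b + [a × k/(k + x^nH)], Hill coefficient nH.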

Rattus norvegicus [3] = assay: Maximum % decrease of blood glucose (deltaBG) was observed within 4 hour after administration orally at 1 mg/kg dose to fasted adult female rats versus a control group; type: functional; conditions: route oral; method in brief: as §1
Rattus norvegicus [4] = assay: Maximum % decrease of blood glucose (deltaBG) was observed within 4 hour after administration orally at 10 mg/kg dose to fasted adult female rats versus a control group; type: functional; conditions: route oral; method in brief: as §1
Rattus norvegicus [5] = assay: Maximum % decrease of blood glucose (deltaBG) was observed within 4 hour after administration orally at 25 mg/kg dose to fasted adult female rats versus a control group; NS =' not significant'; type: functional, organism-based; parameters: dose 25 mg/kg; method in brief: as §1
Rattus norvegicus [6] = assay: Maximum % decrease of blood glucose (deltaBG) was observed within 4 hour after administration orally at 0.1 mg/kg dose to fasted adult female rats versus a control group; type: functional; conditions: route oral; method in brief: as §1
Rattus norvegicus [7] = assay: Maximum % decrease of blood glucose (deltaBG) was observed within 4 hour after administration orally at 1 mg/kg dose to fasted adult female rats versus a control group; NS =' not significant'; type: functional, organism-based; parameters: dose 1 mg/kg; method in brief: as §1

## CCCCC(NC(=O)Cc1ccc(C(=O)O)cc1)c1ccccc1N1CCCCC1 (configuration not stated)
Rattus norvegicus [1]
  Delta BG: -32%

## COc1ccc(Cl)cc1C(=O)NCCc1ccc(C(=O)O)cc1 [MEGLITINIDE]
Rattus norvegicus [2]
  ED50: 9.4 mg/kg
Rattus norvegicus [3]
  Delta BG: -9%
Rattus norvegicus [4]
  Delta BG: -22%

## CC(NC(=O)Cc1ccc(C(=O)O)cc1)c1ccccc1N1CCCCCCCC1 (configuration not stated)
Rattus norvegicus [5]
  Delta BG: Not significant

## CCOc1cc(CC(=O)NC(CC2CCC2)c2ccccc2N2CCCCC2)ccc1C(=O)O (configuration not stated)
Rattus norvegicus [6]
  Delta BG: -27%

## C=C(C)CC(NC(=O)Cc1ccc(C(=O)O)c(OCC)c1)c1ccccc1N1CCCCC1 (configuration not stated)
Rattus norvegicus [6]
  Delta BG: -31%

## CCOc1cc(CCNC(=O)c2cc(Cl)ccc2OC)ccc1C(=O)O
Rattus norvegicus [3]
  Delta BG: -8%
Rattus norvegicus [4]
  Delta BG: -35%

## CCC(NC(=O)Cc1ccc(C(=O)O)cc1)c1ccccc1N1CCCCC1 (configuration not stated)
Rattus norvegicus [1]
  Delta BG: -28%

## O=C(O)c1ccc(CCNC(=O)c2cc(Cl)ccc2N2CCCCCCCCC2)cc1
Rattus norvegicus [3]
  Delta BG: -29%

## CCOc1cc(CC(=O)NC(c2ccccc2)c2ccccc2N2CCCCC2)ccc1C(=O)O (configuration not stated)
Rattus norvegicus [6]
  Delta BG: -22%
Rattus norvegicus [1]
  Delta BG: -40%

## O=C(Cc1ccc(C(=O)O)cc1)NCc1cc(Cl)ccc1N1CCCCC1
Rattus norvegicus [4]
  Delta BG: -37%

## CC1CCCN(c2ccccc2C(C)NC(=O)Cc2ccc(C(=O)O)cc2)C1 (configuration not stated)
Rattus norvegicus [3]
  Delta BG: -27%
Rattus norvegicus [4]
  Delta BG: -42%

## CC1CCCN(c2ccc(Cl)cc2C(C)NC(=O)Cc2ccc(C(=O)O)cc2)C1 (configuration not stated)
Rattus norvegicus [4]
  Delta BG: -34%

## CCCC(CC(=O)Cc1ccc(C(=O)O)cc1)c1ccccc1N1CCCCC1 (configuration not stated)
Rattus norvegicus [4]
  Delta BG: -11%

## CC(NC(=O)Cc1ccc(C(=O)O)cc1)c1ccc(N2CCCCC2)cc1 (configuration not stated)
Rattus norvegicus [5]
  Delta BG: Not significant

## CCC[C@H](NC(=O)Cc1ccc(C(=O)O)cc1)c1ccccc1N1CCCCC1
Rattus norvegicus [6]
  Delta BG: -29%

## CCCC(NC(=O)Cc1ccc(C(=O)O)cc1)c1ccccc1C1=CCCCC1 (configuration not stated)
Rattus norvegicus [7]
  Delta BG: Not significant
Rattus norvegicus [4]
  Delta BG: -48%

## CC(NC(=O)Cc1ccc(C(=O)O)cc1)c1ccccc1N1CCCCC1C (configuration not stated)
Rattus norvegicus [3]
  Delta BG: -13%
Rattus norvegicus [4]
  Delta BG: -43%

## CCOc1cc(CC(=O)NC(CC2CC2)c2ccccc2N2CCCCC2)ccc1C(=O)O (configuration not stated)
Rattus norvegicus [6]
  Delta BG: -37%

## CC(NC(=O)Cc1ccc(C(=O)O)cc1)c1ccccc1N(C)C (configuration not stated)
Rattus norvegicus [4]
  Delta BG: -20%

## O=C(Cc1ccc(C(=O)O)cc1)NC(CCc1ccccc1)c1ccccc1N1CCCCC1 (configuration not stated)
Rattus norvegicus [4]
  Delta BG: -38%

## CCC[C@@H](NC(=O)Cc1ccc(C(=O)O)cc1)c1ccccc1N1CCCCC1
Rattus norvegicus [3]
  Delta BG: -19%

## CCCCC(NC(=O)Cc1ccc(C(=O)O)c(OCC)c1)c1ccccc1N1CCCCC1 (configuration not stated)
Rattus norvegicus [6]
  Delta BG: -24%
Rattus norvegicus [1]
  Delta BG: -45%

## CC(NC(=O)Cc1ccc(C(=O)O)cc1)c1cc(Cl)ccc1N(C)C (configuration not stated)
Rattus norvegicus [4]
  Delta BG: -20%

## COc1cc(CCNC(=O)c2cc(Cl)ccc2N2CCCCCCCC2)ccc1C(=O)O
Rattus norvegicus [3]
  Delta BG: -15%

## O=C(O)c1ccc(CCNC(=O)c2cc(Cl)ccc2N2CCCCCC2)cc1
Rattus norvegicus [3]
  Delta BG: -16%

## CC(C)(NC(=O)Cc1ccc(C(=O)O)cc1)c1ccccc1N1CCCCC1
Rattus norvegicus [4]
  Delta BG: -34%

## CCCC(NC(=O)Cc1ccc(C(=O)O)c(O)c1)c1ccccc1N1CCCCC1 (configuration not stated)
Rattus norvegicus [7]
  Delta BG: Not significant
Rattus norvegicus [4]
  Delta BG: -47%

## CC1CCCN(c2ccc(Cl)cc2C(=O)NCCc2ccc(C(=O)O)cc2)C1 (configuration not stated)
Rattus norvegicus [3]
  Delta BG: -22%

## O=C(Cc1ccc(C(=O)O)cc1)NCc1ccccc1N1CCCCC1
Rattus norvegicus [4]
  Delta BG: -38%

## CCOc1cc(CCNC(=O)c2cc(Cl)ccc2N2CCCCCCCC2)ccc1C(=O)O
Rattus norvegicus [3]
  Delta BG: -16%

## COc1ccccc1C(C)NC(=O)Cc1ccc(C(=O)O)cc1 (configuration not stated)
Rattus norvegicus [4]
  Delta BG: -21%

## C=C(C)C[C@H](NC(=O)Cc1ccc(C(=O)O)c(OCC)c1)c1ccccc1N1CCCCC1
Rattus norvegicus [6]
  Delta BG: -43%

## CCOc1cc(CC(=O)NC(Cc2ccccc2)c2ccccc2N2CCCCC2)ccc1C(=O)O (configuration not stated)
Rattus norvegicus [4]
  Delta BG: -38%

## CC(C)CC(NC(=O)Cc1ccc(C(=O)O)cc1)c1ccccc1N1CCCCC1 (configuration not stated)
Rattus norvegicus [6]
  Delta BG: -30%

## CC1CCN(c2ccccc2C(C)NC(=O)Cc2ccc(C(=O)O)cc2)CC1 (configuration not stated)
Rattus norvegicus [3]
  Delta BG: -27%
Rattus norvegicus [4]
  Delta BG: -46%

## CCOc1cc(CC(=O)NC(CC2CCCC2)c2ccccc2N2CCCCC2)ccc1C(=O)O (configuration not stated)
Rattus norvegicus [6]
  Delta BG: -17%

## CC(C)C(NC(=O)Cc1ccc(C(=O)O)cc1)c1ccccc1N1CCCCC1 (configuration not stated)
Rattus norvegicus [1]
  Delta BG: -18%

## CCCC(NC(=O)Cc1ccc(C(=O)O)cc1)c1ccccc1C1CCCCC1 (configuration not stated)
Rattus norvegicus [3]
  Delta BG: -9%
Rattus norvegicus [4]
  Delta BG: -31%

## COc1ccc(Cl)cc1C(C)NC(=O)Cc1ccc(C(=O)O)cc1 (configuration not stated)
Rattus norvegicus [4]
  Delta BG: -14%

## CCCC(/N=C(\S)Cc1ccc(C(=O)O)cc1)c1ccccc1N1CCCCC1 (configuration not stated)
Rattus norvegicus [4]
  Delta BG: -35%

## O=C(O)c1ccc(CCNC(=O)c2cc(Cl)ccc2N2CCCCCCCCCC2)cc1
Rattus norvegicus [7]
  Delta BG: Not significant

## CCCCCCC(NC(=O)Cc1ccc(C(=O)O)c(OCC)c1)c1ccccc1N1CCCCC1 (configuration not stated)
Rattus norvegicus [3]
  Delta BG: -21%

## CC(NC(=O)Cc1ccc(C(=O)O)cc1)c1cc(Cl)ccc1N1CCCCC1C (configuration not stated)
Rattus norvegicus [4]
  Delta BG: -14%

## CC(NC(=O)Cc1ccc(C(=O)O)cc1)c1cc(Cl)ccc1N1CCCCCCC1 (configuration not stated)
Rattus norvegicus [5]
  Delta BG: Not significant

## O=C(Cc1ccc(C(=O)O)cc1)NC(Cc1ccccc1)c1ccccc1N1CCCCC1 (configuration not stated)
Rattus norvegicus [4]
  Delta BG: -27%

## O=C(O)c1ccc(CCNC(=O)c2cc(Cl)ccc2N2CCCCCCC2)cc1
Rattus norvegicus [3]
  Delta BG: -29%

## CCCCCC(NC(=O)Cc1ccc(C(=O)O)c(OCC)c1)c1ccccc1N1CCCCC1 (configuration not stated)
Rattus norvegicus [6]
  Delta BG: -13%
Rattus norvegicus [1]
  Delta BG: -42%

## CCOc1cc(CC(=O)N[C@H](CC(C)C)c2ccccc2N2CCCCC2)ccc1C(=O)O
Rattus norvegicus [7]
  Delta BG: Not significant

## CCCC(NC(=O)Cc1ccc(C(=O)O)cc1)c1ccccc1-c1ccccc1 (configuration not stated)
Rattus norvegicus [4]
  Delta BG: -21%

## CCCC(c1ccccc1N1CCCCC1)N(C)C(=O)Cc1ccc(C(=O)O)cc1 (configuration not stated)
Rattus norvegicus [4]
  Delta BG: -12%

## CC1CCN(c2ccc(Cl)cc2C(=O)NCCc2ccc(C(=O)O)cc2)CC1
Rattus norvegicus [7]
  Delta BG: Not significant

## O=C(O)c1ccc(CCNC(=O)c2ccccc2N2CCCCCCCC2)cc1
Rattus norvegicus [3]
  Delta BG: -9%

## CCCC(NC(=O)Cc1ccc(C(=O)O)cc1)c1ccccc1OC (configuration not stated)
Rattus norvegicus [3]
  Delta BG: -21%
Rattus norvegicus [4]
  Delta BG: -44%

## CC(NS(=O)(=O)Cc1ccc(C(=O)O)cc1)c1ccccc1N1CCCCC1 (configuration not stated)
Rattus norvegicus [5]
  Delta BG: Not significant

## CCCCCC(NC(=O)Cc1ccc(C(=O)O)cc1)c1ccccc1N1CCCCC1 (configuration not stated)
Rattus norvegicus [3]
  Delta BG: -29%

## CCOc1cc(CC(=O)NC(CC2CCCCC2)c2ccccc2N2CCCCC2)ccc1C(=O)O (configuration not stated)
Rattus norvegicus [6]
  Delta BG: -23%

## O=C(Cc1ccc(C(=O)O)cc1)NC(c1ccccc1N1CCCCC1)C1CCCCC1 (configuration not stated)
Rattus norvegicus [3]
  Delta BG: -27%

## CC1CCCCN1c1ccc(Cl)cc1C(=O)NCCc1ccc(C(=O)O)cc1 (configuration not stated)
Rattus norvegicus [3]
  Delta BG: -16%

## CCCC(NC(=O)Cc1ccc(C(=O)O)cc1)c1cc(Cl)ccc1N1CCCCC1 (configuration not stated)
Rattus norvegicus [3]
  Delta BG: -17%

## CC1CC(C)CN(c2ccc(Cl)cc2C(=O)NCCc2ccc(C(=O)O)cc2)C1 (stereo in doubt; 5i)
Rattus norvegicus [3]; 1 mg/kg
  Delta BG: -11%

## O=C(Cc1ccc(C(=O)O)cc1)N[C@H](c1ccccc1)c1ccccc1N1CCCCC1
Rattus norvegicus [7]
  Delta BG: Not significant

## CCOc1cc(CC(=O)NC(C)c2ccccc2N2CCCCC2)ccc1C(=O)O (configuration not stated)
Rattus norvegicus [6]
  Delta BG: -27%

## CCCC(NC(=O)Cc1ccc(C(=O)O)cc1)c1ccccc1 (configuration not stated)
Rattus norvegicus [4]
  Delta BG: -18%

## CCOc1cc(CC(=O)NC(CC2CCCCCC2)c2ccccc2N2CCCCC2)ccc1C(=O)O (configuration not stated)
Rattus norvegicus [1]
  Delta BG: -19%

## CC(NC(=O)Cc1ccc(C(=O)O)cc1)c1cc(Cl)ccc1N1CCCC1 (configuration not stated)
Rattus norvegicus [4]
  Delta BG: -26%

## CC1CC(C)CN(c2ccc(Cl)cc2C(C)NC(=O)Cc2ccc(C(=O)O)cc2)C1 (configuration not stated)
Rattus norvegicus [4]
  Delta BG: -20%

## CC1CC(C)CN(c2ccc(Cl)cc2C(=O)NCCc2ccc(C(=O)O)cc2)C1 (stereo in doubt; 5h)
Rattus norvegicus [2]
  ED50: 0.33 mg/kg
Rattus norvegicus [1]
  Delta BG: -29%
Rattus norvegicus [3]; 1 mg/kg
  Delta BG: -44%
